Read-outs that look alike come from different tables or passages of the source. Marks after values point to notes of the source that are not given here.
What was measured:
healthy volunteers [1] = test: Thorough QT study part 1 sentinel cohort safety; format: in vivo, human; conditions: fostemsavir 2,400 mg b.i.d. for 7 days (n = 6)
healthy volunteers [2] = test: Thorough QT/QTc study part 2: Holter ECG, Fridericia-corrected QT interval; format: in vivo, human
Outline: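 Healthy subjects, randomized four-period crossover with 10-day washouts, fed: oral fostemsavir 1,200 mg q.d. or 2,400 mg b.i.d. for 7 days, placebo b.i.d., or single moxifloxacin 400 mg on day 7. Triplicate ECGs from 24-h Holter, read centrally. Baseline is the mean of day-1 predose readings; readings 0.5–22.25 h post-dose on day 7. Linear mixed model gives 90% CI; bound 10 msec; assay sensitivity >5 msec at 2–4 h.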

[3] = system: heavily treatment‐experienced subjects; conditions: treated for 96 weeks, BRIGHTE, fostemsavir 600 mg b.i.d. ref 23; cited from earlier work
healthy volunteers [4] = system: healthy volunteers; design: species or system human; conditions: at observed mean TMR Cmax, healthy adults
healthy volunteers [5] = conditions: total daily fostemsavir dose of 20–2,400 mg ref 10; cited from earlier work
healthy volunteers [6] = test: Adverse events and discontinuations in thorough QT study part 2; format: in vivo, human
[7] = TMR after FTR 600 mg b.i.d., N = 16, healthy adults ref 21; cited from earlier work
HIV‐1 = conditions: cited from earlier work
[8] = fostemsavir 1,200 mg q.d., at 6 hours postdose
[9] = fostemsavir 2,400 mg b.i.d., at 5 hours post‐AM dose

COc1cnc(-n2cnc(C)n2)c2c1c(C(=O)C(=O)N1CCN(C(=O)c3ccccc3)CC1)cn2COP(=O)(O)O [fostemsavir]
safety data (healthy volunteers [1]): all AEs (primarily dizziness and headache) were mild and there were no relevant cardiac signals
Mean change from baseline, msec ddQTcF (healthy volunteers [2]; FTR 1,200 mg q.d. (A), day 7, 0.5 hour): –7.44 msec
Mean change from baseline, msec ddQTcF (healthy volunteers [2]; FTR 1,200 mg q.d. (A), day 7, 1 hour): –7.25 msec
Mean change from baseline, msec ddQTcF (healthy volunteers [2]; FTR 1,200 mg q.d. (A), day 7, 2 hour): –6.78 msec
Mean change from baseline, msec ddQTcF (healthy volunteers [2]; FTR 1,200 mg q.d. (A), day 7, 3 hour): –7.54 msec
Mean change from baseline, msec ddQTcF (healthy volunteers [2]; FTR 1,200 mg q.d. (A), day 7, 4 hour): –3.37 msec
Mean change from baseline, msec ddQTcF (healthy volunteers [2]; FTR 1,200 mg q.d. (A), day 7, 5 hour): –0.49 msec
Mean change from baseline, msec ddQTcF (healthy volunteers [2]; FTR 1,200 mg q.d. (A), day 7, 6 hour): –4.52 msec
Mean change from baseline, msec ddQTcF (healthy volunteers [2]; FTR 1,200 mg q.d. (A), day 7, 8 hour): –6.87 msec
Mean change from baseline, msec ddQTcF (healthy volunteers [2]; FTR 1,200 mg q.d. (A), day 7, 10 hour): 0.76 ms
Mean change from baseline, msec ddQTcF (healthy volunteers [2]; FTR 1,200 mg q.d. (A), day 7, 11.5 hour): –5.31 msec
Mean change from baseline, msec ddQTcF (healthy volunteers [2]; FTR 1,200 mg q.d. (A), day 7, 14 hour): –7.05 msec
Mean change from baseline, msec ddQTcF (healthy volunteers [2]; FTR 1,200 mg q.d. (A), day 7, 15 hour): –3.84 msec
Mean change from baseline, msec ddQTcF (healthy volunteers [2]; FTR 1,200 mg q.d. (A), day 7, 16 hour): –1.48 msec
Mean change from baseline, msec ddQTcF (healthy volunteers [2]; FTR 1,200 mg q.d. (A), day 7, 22.25 hour): –3.18 msec
Mean difference vs. placebo (90% CI), msec ddQTcF (healthy volunteers [2]; FTR 1,200 mg q.d. (A–D), day 7, 0.5 hour): 0.10 (–1.98, 2.18) msec
Mean difference vs. placebo (90% CI), msec ddQTcF (healthy volunteers [2]; FTR 1,200 mg q.d. (A–D), day 7, 1 hour): 0.51 (–1.57, 2.58) msec
Mean difference vs. placebo (90% CI), msec ddQTcF (healthy volunteers [2]; FTR 1,200 mg q.d. (A–D), day 7, 2 hour): 3.84 (1.75, 5.93) msec
Mean difference vs. placebo (90% CI), msec ddQTcF (healthy volunteers [2]; FTR 1,200 mg q.d. (A–D), day 7, 3 hour): 2.49 (0.40, 4.57) msec
Mean difference vs. placebo (90% CI), msec ddQTcF (healthy volunteers [2]; FTR 1,200 mg q.d. (A–D), day 7, 4 hour): 3.66 (1.58, 5.75) msec
Mean difference vs. placebo (90% CI), msec ddQTcF (healthy volunteers [2]; FTR 1,200 mg q.d. (A–D), day 7, 5 hour): 4.18 (2.11, 6.26) msec
Mean difference vs. placebo (90% CI), msec ddQTcF (healthy volunteers [2]; FTR 1,200 mg q.d. (A–D), day 7, 6 hour): 4.27 (2.19, 6.34) msec
Mean difference vs. placebo (90% CI), msec ddQTcF (healthy volunteers [2]; FTR 1,200 mg q.d. (A–D), day 7, 10 hour): 3.94 (1.86, 6.01) msec
Mean difference vs. placebo (90% CI), msec ddQTcF (healthy volunteers [2]; FTR 1,200 mg q.d. (A–D), day 7, 11.5 hour): 1.61 (–0.48, 3.69) msec
Mean difference vs. placebo (90% CI), msec ddQTcF (healthy volunteers [2]; FTR 1,200 mg q.d. (A–D), day 7, 14 hour): –0.10 (–2.18, 1.972) msec
Mean difference vs. placebo (90% CI), msec ddQTcF (healthy volunteers [2]; FTR 1,200 mg q.d. (A–D), day 7, 15 hour): 0.30 (–1.78, 2.38) msec
Mean difference vs. placebo (90% CI), msec ddQTcF (healthy volunteers [2]; FTR 1,200 mg q.d. (A–D), day 7, 16 hour): 0.04 (–2.04, 2.12) msec
Mean difference vs. placebo (90% CI), msec ddQTcF (healthy volunteers [2]; FTR 1,200 mg q.d. (A–D), day 7, 22.25 hour): 0.29 (–1.79, 2.36) msec
Mean change from baseline, msec ddQTcF (healthy volunteers [2]; FTR 2,400 mg b.i.d. (B), day 7, 0.5 hour): –6.04 msec
Mean change from baseline, msec ddQTcF (healthy volunteers [2]; FTR 2,400 mg b.i.d. (B), day 7, 1 hour): –6.15 msec
Mean change from baseline, msec ddQTcF (healthy volunteers [2]; FTR 2,400 mg b.i.d. (B), day 7, 2 hour): –6.90 msec
Mean change from baseline, msec ddQTcF (healthy volunteers [2]; FTR 2,400 mg b.i.d. (B), day 7, 3 hour): –3.67 msec
Mean change from baseline, msec ddQTcF (healthy volunteers [2]; FTR 2,400 mg b.i.d. (B), day 7, 4 hour): 1.64 ms
Mean change from baseline, msec ddQTcF (healthy volunteers [2]; FTR 2,400 mg b.i.d. (B), day 7, 5 hour): 6.50 ms
Mean change from baseline, msec ddQTcF (healthy volunteers [2]; FTR 2,400 mg b.i.d. (B), day 7, 6 hour): 0.18 ms
Mean change from baseline, msec ddQTcF (healthy volunteers [2]; FTR 2,400 mg b.i.d. (B), day 7, 8 hour): –3.46 msec
Mean change from baseline, msec ddQTcF (healthy volunteers [2]; FTR 2,400 mg b.i.d. (B), day 7, 10 hour): 1.51 ms
Mean change from baseline, msec ddQTcF (healthy volunteers [2]; FTR 2,400 mg b.i.d. (B), day 7, 11.5 hour): –3.88 msec
Mean change from baseline, msec ddQTcF (healthy volunteers [2]; FTR 2,400 mg b.i.d. (B), day 7, 14 hour): –1.65 msec
Mean change from baseline, msec ddQTcF (healthy volunteers [2]; FTR 2,400 mg b.i.d. (B), day 7, 15 hour): 4.45 ms
Mean change from baseline, msec ddQTcF (healthy volunteers [2]; FTR 2,400 mg b.i.d. (B), day 7, 16 hour): 8.59 ms
Mean change from baseline, msec ddQTcF (healthy volunteers [2]; FTR 2,400 mg b.i.d. (B), day 7, 22.25 hour): 0.16 ms
Mean difference vs. placebo (90% CI), msec ddQTcF (healthy volunteers [2]; FTR 2,400 mg b.i.d. (B–D), day 7, 0.5 hour): 1.50 (–0.63, 3.62) msec
Mean difference vs. placebo (90% CI), msec ddQTcF (healthy volunteers [2]; FTR 2,400 mg b.i.d. (B–D), day 7, 1 hour): 1.61 (–0.51, 3.73) msec
Mean difference vs. placebo (90% CI), msec ddQTcF (healthy volunteers [2]; FTR 2,400 mg b.i.d. (B–D), day 7, 2 hour): 3.72 (1.60, 5.84) msec
Mean difference vs. placebo (90% CI), msec ddQTcF (healthy volunteers [2]; FTR 2,400 mg b.i.d. (B–D), day 7, 3 hour): 6.36 (4.23, 8.48) msec
Mean difference vs. placebo (90% CI), msec ddQTcF (healthy volunteers [2]; FTR 2,400 mg b.i.d. (B–D), day 7, 4 hour): 8.67 (6.55, 10.79) msec
Mean difference vs. placebo (90% CI), msec ddQTcF (healthy volunteers [2]; FTR 2,400 mg b.i.d. (B–D), day 7, 5 hour): 11.18 (9.05, 13.30) msec
Mean difference vs. placebo (90% CI), msec ddQTcF (healthy volunteers [2]; FTR 2,400 mg b.i.d. (B–D), day 7, 6 hour): 8.96 (6.84, 11.10) msec
Mean difference vs. placebo (90% CI), msec ddQTcF (healthy volunteers [2]; FTR 2,400 mg b.i.d. (B–D), day 7, 8 hour): 5.33 (3.21, 7.46) msec
Mean difference vs. placebo (90% CI), msec ddQTcF (healthy volunteers [2]; FTR 2,400 mg b.i.d. (B–D), day 7, 10 hour): 4.69 (2.57, 6.81) msec
Mean difference vs. placebo (90% CI), msec ddQTcF (healthy volunteers [2]; FTR 2,400 mg b.i.d. (B–D), day 7, 11.5 hour): 3.04 (0.92, 5.17) msec
Mean difference vs. placebo (90% CI), msec ddQTcF (healthy volunteers [2]; FTR 2,400 mg b.i.d. (B–D), day 7, 14 hour): 5.30 (3.18, 7.43) msec
Mean difference vs. placebo (90% CI), msec ddQTcF (healthy volunteers [2]; FTR 2,400 mg b.i.d. (B–D), day 7, 15 hour): 8.60 (6.47, 10.73) msec
Mean difference vs. placebo (90% CI), msec ddQTcF (healthy volunteers [2]; FTR 2,400 mg b.i.d. (B–D), day 7, 16 hour): 10.10 (7.98, 12.23) msec
Mean difference vs. placebo (90% CI), msec ddQTcF (healthy volunteers [2]; FTR 2,400 mg b.i.d. (B–D), day 7, 22.25 hour): 3.63 (1.51, 5.75) msec
change from placebo in baseline‐adjusted Fridericia‐corrected QTc (ddQTcF) (healthy volunteers [2]; Fostemsavir 1,200 mg b.i.d.): did not result in a clinically meaningful change
effect on heart rate, QRS or PR intervals, or waveform morphology (healthy volunteers [2]; fostemsavir 1,200 mg q.d. and 2,400 mg b.i.d.): did not have a clinically meaningful effect
upper bound of the 90% CI around ddQTcF (healthy volunteers [2]; fostemsavir 1,200 mg q.d., all time points): below 10 msec
ddQTcF upper bound of two‐sided 90% CI at maximum (healthy volunteers [2]; [8]): 6.3 ms
maximum time‐matched ddQTcF (healthy volunteers [2]; [8]): 4.3 ms
subjects with maximum QTcF between 450 and 480 msec (healthy volunteers [2]; fostemsavir 2,400 mg b.i.d.): Three
subjects with maximum change in QTcF between 30 and 60 msec (healthy volunteers [2]; fostemsavir 2,400 mg b.i.d.): Four
ddQTcF upper bound of two‐sided 90% CI at maximum (healthy volunteers [2]; [9]): 13.3 ms
maximum time‐matched ddQTcF (healthy volunteers [2]; [9]): 11.2 ms
ddQTcF upper bound of two‐sided 90% CI at maximum (healthy volunteers [2]; fostemsavir 2,400 mg b.i.d., at 5 hours post‐AM dose, listed as FTR): 13.3 (at 5 hour) msec
subjects discontinued due to QT prolongation (> 450 msec) [3]: Less than 2%
subjects discontinued due to QT prolongation (> 450 msec), number/total [3]: 7/371
ddQTcF upper 90% CI boundary, model‐predicted (healthy volunteers [4]; FTR 600 mg b.i.d. + cobicistat 150 mg q.d.): ≤ 5.0 ms
ddQTcF upper 90% CI boundary, model‐predicted (healthy volunteers [4]; FTR 600 mg b.i.d. + cobicistat 150 mg q.d., listed as FTR): 5.0 ^a msec
ddQTcF upper 90% CI boundary, model‐predicted (healthy volunteers [4]; FTR 600 mg b.i.d.): ≤ 3.2 ms
ddQTcF upper 90% CI boundary, model‐predicted (healthy volunteers [4]; FTR 600 mg b.i.d., listed as FTR): 3.2 ^a msec
cardiovascular abnormalities (healthy volunteers [5]): no clinically relevant cardiovascular abnormalities were observed
AE rate (healthy volunteers [6]; fostemsavir 1,200 mg q.d.): 53%
headache (healthy volunteers [6]; fostemsavir 1,200 mg q.d.): 16%
AE rate (healthy volunteers [6]; fostemsavir 2,400 mg b.i.d.): 56%
headache (healthy volunteers [6]; fostemsavir 2,400 mg b.i.d.): 35%
subjects discontinued for AEs (healthy volunteers [6]; fostemsavir 2,400 mg b.i.d. (vomiting, elevated aminotransferases, rash, headache/anxiety/dyspnea/pharyngeal edema)): five
Mean Cmax [7]: 2,096 ^b ng/mL
activity with regard to HIV‐1 tropism (HIV‐1): active regardless of HIV‐1 tropism
in vitro cross‐resistance to other antiretroviral drug classes (HIV‐1): no in vitro cross‐resistance

Reference: PMC7359933 (Clinical and Translational Science, 2020)
